Lmaj promast = inhibitors of Leishmania major promastigote growth. actives 9% (n = 200,000). inhibition, % at 10 µM. Leishmania major promastigotes, resazurin fluorescence viability. AID 1063; in the data active means inhibition above about 50%;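 further: promastigotes grown with compound for 44 hours at 28 °C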
PMI act hi M6P = PMI (human) activation, high substrate. actives 0.34% (n = 190,000). coupled PMI enzyme assay, resazurin fluorescence, 20 min; stronger effect = higher value; 1 = untreated enzyme, 0 = substrate-free blank. activation factor at 20 µM;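 active means activation factor of 2 or more at 20 µM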
Target sequence (P34949 whole entry, looked up): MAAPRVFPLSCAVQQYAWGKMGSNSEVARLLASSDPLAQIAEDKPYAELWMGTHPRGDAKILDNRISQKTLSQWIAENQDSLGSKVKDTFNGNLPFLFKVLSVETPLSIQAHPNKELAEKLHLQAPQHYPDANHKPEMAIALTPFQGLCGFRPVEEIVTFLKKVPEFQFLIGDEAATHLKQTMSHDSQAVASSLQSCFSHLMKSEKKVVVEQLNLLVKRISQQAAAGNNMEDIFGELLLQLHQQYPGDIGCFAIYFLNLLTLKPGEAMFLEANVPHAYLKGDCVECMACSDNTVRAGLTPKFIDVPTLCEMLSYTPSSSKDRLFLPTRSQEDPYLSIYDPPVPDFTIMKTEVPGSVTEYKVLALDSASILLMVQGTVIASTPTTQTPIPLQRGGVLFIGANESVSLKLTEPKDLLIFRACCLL
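Technique: Diaphorase-driven resazurin-to-resorufin fluorescence, excitation 544, emission 590 nm | Assay system: Human PMI in coupled enzyme assay | Times: Enzyme reaction with compound 20 min at room temperature | Medium: HEPES-buffered pH 7.4 with magnesium and detergent | Reagent: Mannose-6-phosphate 1.0 mM (near-saturating) plus 0.22 mM NADP+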
PMI act = phosphomannose isomerase (human) activation. activation factor at 20 µM. purified human PMI, coupled resazurin fluorescence, 20 min; stronger effect = higher value; 1 = vehicle control, 0 substrate-free wells. P34949. AID 1214. actives 0.005% (n = 190,000);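 active means activation factor of 2 or more at 20 µM, relative to plate controls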
Calpain2 inh = blocks pig calpain II enzyme activity; AID 1236; inhibition, % at 16 µM; purified calpain II, fluorogenic peptide substrate, 30 min; actives 0.37% (n = 220,000);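 active means inhibition above about 50%, limit read from the data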
Rad51 HR inh = blocks human Rad51 in homologous recombination; AID 1385; actives 0.085% (n = 200,000); inhibition, % at 10 µM; hRad51 DNA strand exchange, fluorescence dequenching; Q06609;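 active means inhibition above 40% at the single screening dose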;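 further: 0% = DMSO control wells and 100% = blanks with heterologous ssDNA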
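Material: hRad51 filaments on single-stranded DNA; Reagent: Donor/quencher-labelled 47-bp dsDNA substrate; Compound: 10 µM final, single point; Schedule: 37 °C 15-min filament assembly, 30-min compound preincubation, 15-min exchange; Technique: FRET fluorescence, excitation 485 nm, emission 520 nm; Benchmarks: control wells and blank wells on each plate.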
WT yeast gro inh = growth inhibition of WT yeast, mitochondrial fusion screen. actives 2.1% (n = 190,000). inhibition, % at 10 µM. mitochondrial fusion phenotypic screen, WT strain. AID 1362; in the data active means inhibition above about 58%; tested in S. cerevisiae
The depositor's hits bear a star. Sampled rows, rich in hits. Any-hit rate of the full collection: about 9.8%.

How did CC1(C(=O)OCc2cc(=O)n3cc(Br)ccc3n2)CC1(Cl)Cl (stereo not drawn) do in these assays?
Lmaj promast: 7; PMI act hi M6P: 1; PMI act: 1; Calpain2 inh: -16; Rad51 HR inh: -22; WT yeast gro inh: -3

How did Cc1ccc(S(=O)(=O)Nc2c(C)n(C)n(-c3ccccc3)c2=O)cc1C(=O)OCC(=O)N1CCCC(C)C1 (stereo not drawn) do in these assays?
Lmaj promast: 32; PMI act hi M6P: 0.9; PMI act: 0.9; Calpain2 inh: -10; Rad51 HR inh: 3; WT yeast gro inh: -6

Results for CCC(Sc1nccn1C)C(=O)Nc1ccc(Cl)cn1 (stereo not drawn) ?
Lmaj promast: -9; PMI act hi M6P: 1.1; PMI act: 1; Calpain2 inh: 18; Rad51 HR inh: -66; WT yeast gro inh: 9

What do the screens show for `Cc1ccnc(NC(NC(=O)C(C)C)(C(F)(F)F)C(F)(F)F)c1`?
Lmaj promast: -6; PMI act hi M6P: 0.9; PMI act: 0.9; Calpain2 inh: 13; WT yeast gro inh: 13

What do the screens show for `Cc1onc(-c2c(Cl)cccc2Cl)c1C(=O)Nn1cnnc1`?
Lmaj promast: -6; PMI act hi M6P: 0.9; PMI act: 1; Calpain2 inh: -32; Rad51 HR inh: 44*; WT yeast gro inh: -4

What do the screens show for `CCOC(=O)c1cc2c(=O)n3ccccc3nc2n(Cc2ccco2)c1=NC(=O)c1ccc(OC)cc1OC`?
Lmaj promast: 42; PMI act hi M6P: 0.9; PMI act: 1.1; Calpain2 inh: -388; Rad51 HR inh: -2; WT yeast gro inh: 21

What do the screens show for `O=C(O)/C=C/C(=O)Nc1ccc(N2CCOCC2)nc1N1CCOCC1`?
Calpain2 inh: 9; Rad51 HR inh: 16

What do the screens show for `CCc1nnc(NC(=O)C2(C)COC(c3ccc(OC)cc3)OC2)s1` (stereo not drawn)?
Lmaj promast: 5; PMI act hi M6P: 1; PMI act: 1; Calpain2 inh: 22; Rad51 HR inh: 3; WT yeast gro inh: -5

How did CCN(CC)CC#CCC(O)(c1ccccc1)C1CCCCC1 (stereo not drawn) do in these assays?
Lmaj promast: 19; PMI act hi M6P: 0.9; PMI act: 1; Calpain2 inh: -14; WT yeast gro inh: 11

Results for COc1ccc(-c2nnc(Nc3nc4c(OC)cccc4s3)o2)c(OC)c1 ?
Lmaj promast: 94*; PMI act hi M6P: 1.1; PMI act: 1; Calpain2 inh: -168; Rad51 HR inh: -2; WT yeast gro inh: 6

Results for CCN(Cc1ccncc1)C(=S)Nc1ccc(Cl)cc1 ?
Lmaj promast: -5; PMI act hi M6P: 0.9; PMI act: 1; Calpain2 inh: 14; Rad51 HR inh: 1; WT yeast gro inh: 8

Results for Cc1ccc(CSc2ncnc3c2cnn3Cc2ccccc2)cc1 ?
Lmaj promast: 4; PMI act hi M6P: 1; PMI act: 0.9; Calpain2 inh: -37; Rad51 HR inh: -4; WT yeast gro inh: 76*

Results for O=C1c2cccc3cccc(c23)C(=O)N1CCN1CCN(CC(O)COc2ccccc2)CC1 (stereo not drawn) ?
Lmaj promast: 97*; PMI act hi M6P: 1; PMI act: 1; Calpain2 inh: -1; Rad51 HR inh: 3; WT yeast gro inh: 15

Results for CCO[C@@H]1OC(C(=O)O)=C[C@H](c2csc3ccccc23)[C@H]1CCCO ?
Lmaj promast: -6; PMI act hi M6P: 1; PMI act: 1.1; Calpain2 inh: 19; Rad51 HR inh: 4; WT yeast gro inh: -2

Results for CCOc1ccc(CC2c3cc(OCC)c(OCC)cc3CCN2C(=O)c2cc(OC)c(OC)c(OC)c2)cc1OCC (stereo not drawn) ?
Lmaj promast: 55*; PMI act hi M6P: 1.1; PMI act: 1; Calpain2 inh: -36; Rad51 HR inh: 0; WT yeast gro inh: 13

Results for N=c1c(C(=O)NCc2ccco2)cc2c(=O)n3ccccc3nc2n1Cc1ccc(Cl)cc1 ?
Lmaj promast: 41; PMI act hi M6P: 0.9; PMI act: 1.1; Rad51 HR inh: -2; WT yeast gro inh: 74*

What do the screens show for `O=[N+]([O-])c1ccc(Sc2cccc3cccnc23)cc1`?
Lmaj promast: 10; PMI act hi M6P: 1; PMI act: 1; Calpain2 inh: 35; Rad51 HR inh: -3; WT yeast gro inh: 27

How did CCc1cccc(NC(=S)N2CCC(c3ccccc3)C2)c1 (stereo not drawn) do in these assays?
Lmaj promast: 6; PMI act hi M6P: 0.9; PMI act: 0.8; Calpain2 inh: 19; WT yeast gro inh: 76*

How did O=C(Cc1ccc(Cl)cc1)c1c[nH]c(C(=O)NCCCN2CCOCC2)c1 do in these assays?
Lmaj promast: -3; PMI act hi M6P: 1.1; PMI act: 1.1; Calpain2 inh: -21; Rad51 HR inh: 0; WT yeast gro inh: -20

Results for Cc1cc(-c2nn(-c3ccccc3F)cc2CN2CCN(c3ccccn3)CC2)c(C)s1 ?
Lmaj promast: 38; PMI act hi M6P: 0.9; PMI act: 0.9; Calpain2 inh: 8; Rad51 HR inh: -17; WT yeast gro inh: 66*

Results for COc1ccc(/C=C/C(=O)c2ccc(NC3=NCCCS3)cc2)cc1OC ?
Lmaj promast: 100*; PMI act hi M6P: 0.9; PMI act: 1; Calpain2 inh: -32; Rad51 HR inh: 2; WT yeast gro inh: 1

Results for CC(C)(C)c1ccc(OCC(=O)NNC(=O)c2cccnc2)cc1 ?
Lmaj promast: -2; PMI act hi M6P: 1; PMI act: 1; Calpain2 inh: 21; Rad51 HR inh: -3; WT yeast gro inh: -8

How did Cn1cccc1/C=C1\CC(C(C)(C)C)C/C(=C\c2cccn2C)C1=O (stereo not drawn) do in these assays?
Lmaj promast: 87*; PMI act hi M6P: 1.2; PMI act: 1; Calpain2 inh: -22; Rad51 HR inh: -100; WT yeast gro inh: 6

How did CCc1ccc2c(c1)C1(NN=C(c3ccc(C)cc3)S1)C(=O)N2 (stereo not drawn) do in these assays?
Lmaj promast: 99*; PMI act hi M6P: 0.7; PMI act: 1; Calpain2 inh: 0; Rad51 HR inh: -2; WT yeast gro inh: 4

Results for CCCCn1nc2cc(C(=O)NCC34CC5CC(CC(C5)C3)C4)ccc2c1OC ?
Lmaj promast: 59*; PMI act hi M6P: 0.9; PMI act: 0.9; Calpain2 inh: -237; Rad51 HR inh: 15; WT yeast gro inh: 10

What do the screens show for `COc1ccc(CC2(CO)CCN(Cc3cnn(-c4ccccc4)c3)CC2)cc1`?
Lmaj promast: 87*; PMI act hi M6P: 0.9; PMI act: 1; Calpain2 inh: 38; Rad51 HR inh: -3; WT yeast gro inh: 16

What do the screens show for `Cc1cc(C)c(OCCCCN(C)C)c(Br)c1`?
Lmaj promast: 85*; PMI act hi M6P: 1; PMI act: 0.9; Calpain2 inh: 6; Rad51 HR inh: -34; WT yeast gro inh: 8

High-throughput results: PubChem, several laboratories
